Measurements as given in ChEMBL document CHEMBL4017537, “Discovery of a Potent and Specific M. tuberculosis Leucyl-tRNA Synthetase Inhibitor: (S)-3-(Aminomethyl)-4-chloro-7-(2-hydroxyethoxy)benzo[c][1,2]oxaborol-1(3H)-ol (GSK656)” (J Med Chem, 2017).

Assays:
[1] = AUC (0 to infinity) in C57BL/6 mouse at 5.5 mg/kg, iv administered as single dose measured up to 24 hrs by LC-MS/MS analysis; format: ADME, organism-based; parameters: dose 5.5 mg/kg, time infinity, route intravenous; settings: in vivo
[2] = tested on: Mycobacterium tuberculosis; assay: Antimicrobial activity against Mycobacterium tuberculosis H37Rv infected in C57BL/6J mouse assessed as bacterial load in lungs at 30 mg/kg qd administered for 8 consecutive weeks starting from 6 weeks post infection measured 24 hrs post last dose (reference value: 6.4 +/- 0.3 log10CFU); format: functional
In short: (§1)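 C57BL/6J mice infected intratracheally with ~10² CFU M. tuberculosis H37Rv. Dosed QD, 7 days/week, for 8 weeks starting 6 weeks post-infection; killed ≥24 h after last dose. Lung homogenates plated on 7H11/10% OADC for 21 days at 37 °C. n = 3 per dose group, 7 for controls; mean (SD); ANOVA with Dunnett's test versus 14-week untreated.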

[3] = tested on: Mycobacterium tuberculosis; assay: Antimicrobial activity against Mycobacterium tuberculosis H37Rv infected in C57BL/6J mouse assessed as log reduction in bacterial load in lungs administered qd for 8 consecutive weeks starting from 6 weeks post infection measured 24 hrs post last dose; format: functional; in short: as §1
[4] = Volume of distribution at steady state in CD-1 mouse at 30 mg/kg, iv after 24 hrs by LC-MS/MS analysis; format: ADME, organism-based; settings: in vivo, read-out: Vdss
[5] = AUC (0 to infinity) in CD-1 mouse at 30 mg/kg, iv after 24 hrs by LC-MS/MS analysis; format: ADME, organism-based; parameters: dose 30 mg/kg, route intravenous, time infinity; settings: in vivo

| SMILES | AUC(0-inf) [1] [ng·h/mL] | Activity [2] [log10CFU] | Activity [3] | Vd [4] [L/kg] | AUC(0-inf) [5] [ng·h/mL] |
| --- | --- | --- | --- | --- | --- |
| Cl.NC[C@H]1OB(O)c2c(OCCO)ccc(Cl)c21 | 11100 | 4.4 | Dose-dependent effect |  |  |
| CCOc1ccc(Br)c2c1B(O)O[C@@H]2CN |  |  |  | 3.2 | 43400 |
